Key:
Conditions in all cases: stereoisomer not certain
UniProt Q8VGC6 = target: T1, UniProt Q8VGC6
T1 sequence (whole entry): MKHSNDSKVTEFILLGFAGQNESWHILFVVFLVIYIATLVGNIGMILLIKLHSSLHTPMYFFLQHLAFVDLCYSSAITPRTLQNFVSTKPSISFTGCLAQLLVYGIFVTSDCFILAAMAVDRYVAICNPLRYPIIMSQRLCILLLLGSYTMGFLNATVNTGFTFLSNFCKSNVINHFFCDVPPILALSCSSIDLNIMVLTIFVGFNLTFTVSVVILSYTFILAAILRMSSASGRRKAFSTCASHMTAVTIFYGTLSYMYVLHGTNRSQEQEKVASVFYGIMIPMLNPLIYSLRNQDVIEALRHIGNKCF
Outline: (§1)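 Each entry records the cell line, G-protein, co-transfected protein and tags used. Methods varied with the source, often transient luciferase assays in mammalian cell lines. A receptor–molecule pair is called responsive (active) if the original authors judged its signal statistically different from baseline and non-responsive (inactive) otherwise.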

UniProt Q8VGJ3 = target: T2, UniProt Q8VGJ3
T2 sequence (whole entry): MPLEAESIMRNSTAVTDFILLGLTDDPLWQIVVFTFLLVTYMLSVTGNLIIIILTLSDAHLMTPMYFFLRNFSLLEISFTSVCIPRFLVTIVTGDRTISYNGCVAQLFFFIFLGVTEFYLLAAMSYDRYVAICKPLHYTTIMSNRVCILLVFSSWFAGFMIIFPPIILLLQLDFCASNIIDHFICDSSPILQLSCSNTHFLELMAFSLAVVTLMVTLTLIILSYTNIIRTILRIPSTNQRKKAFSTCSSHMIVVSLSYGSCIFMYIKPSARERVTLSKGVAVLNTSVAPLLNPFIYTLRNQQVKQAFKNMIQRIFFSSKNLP
Outline: as §1

UniProt Q8VGL0 = target: T3, UniProt Q8VGL0
T3 sequence (whole entry): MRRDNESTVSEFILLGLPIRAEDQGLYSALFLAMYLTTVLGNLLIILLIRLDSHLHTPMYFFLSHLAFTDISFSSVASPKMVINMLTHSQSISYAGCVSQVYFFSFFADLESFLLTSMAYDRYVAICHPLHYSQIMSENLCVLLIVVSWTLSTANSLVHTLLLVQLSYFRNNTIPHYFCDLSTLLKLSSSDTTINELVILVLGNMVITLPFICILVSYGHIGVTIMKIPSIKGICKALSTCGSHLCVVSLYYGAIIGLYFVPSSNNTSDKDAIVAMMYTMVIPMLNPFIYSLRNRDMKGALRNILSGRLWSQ
Outline: as §1

UniProt Q8VGU3 = target: T4, UniProt Q8VGU3
T4 sequence (whole entry): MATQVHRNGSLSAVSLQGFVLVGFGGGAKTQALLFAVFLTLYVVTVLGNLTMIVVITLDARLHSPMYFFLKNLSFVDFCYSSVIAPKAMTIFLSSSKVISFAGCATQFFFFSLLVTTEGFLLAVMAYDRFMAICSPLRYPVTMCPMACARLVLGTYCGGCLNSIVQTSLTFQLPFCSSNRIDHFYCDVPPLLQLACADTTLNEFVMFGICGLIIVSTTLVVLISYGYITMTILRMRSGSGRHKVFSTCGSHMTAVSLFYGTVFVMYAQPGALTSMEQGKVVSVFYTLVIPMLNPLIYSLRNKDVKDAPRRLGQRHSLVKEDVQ
Outline: as §1

UniProt Q8VGV7 = target: T5, UniProt Q8VGV7
T5 sequence (whole entry): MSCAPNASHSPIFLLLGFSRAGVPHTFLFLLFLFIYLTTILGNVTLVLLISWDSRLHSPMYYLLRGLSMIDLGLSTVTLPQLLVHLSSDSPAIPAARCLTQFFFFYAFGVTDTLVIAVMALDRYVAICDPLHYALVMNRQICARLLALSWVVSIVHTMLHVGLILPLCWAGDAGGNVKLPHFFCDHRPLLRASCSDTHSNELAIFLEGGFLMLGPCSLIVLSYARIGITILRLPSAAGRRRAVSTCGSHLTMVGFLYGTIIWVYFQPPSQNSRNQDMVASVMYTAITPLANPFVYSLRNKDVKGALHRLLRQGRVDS
Outline: as §1

UniProt Q8VGW5 = target: T6, UniProt Q8VGW5
T6 sequence (whole entry): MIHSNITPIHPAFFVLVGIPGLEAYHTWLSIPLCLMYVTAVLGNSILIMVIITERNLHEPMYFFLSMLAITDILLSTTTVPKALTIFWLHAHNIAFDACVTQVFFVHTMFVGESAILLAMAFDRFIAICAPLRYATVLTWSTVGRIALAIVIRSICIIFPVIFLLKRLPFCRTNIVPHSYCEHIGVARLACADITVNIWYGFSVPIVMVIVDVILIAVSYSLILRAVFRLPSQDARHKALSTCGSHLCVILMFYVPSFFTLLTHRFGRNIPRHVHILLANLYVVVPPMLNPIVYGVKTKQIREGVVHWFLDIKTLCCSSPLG
Outline: as §1

UniProt Q8VGX3 = target: T7, UniProt Q8VGX3
T7 sequence (whole entry): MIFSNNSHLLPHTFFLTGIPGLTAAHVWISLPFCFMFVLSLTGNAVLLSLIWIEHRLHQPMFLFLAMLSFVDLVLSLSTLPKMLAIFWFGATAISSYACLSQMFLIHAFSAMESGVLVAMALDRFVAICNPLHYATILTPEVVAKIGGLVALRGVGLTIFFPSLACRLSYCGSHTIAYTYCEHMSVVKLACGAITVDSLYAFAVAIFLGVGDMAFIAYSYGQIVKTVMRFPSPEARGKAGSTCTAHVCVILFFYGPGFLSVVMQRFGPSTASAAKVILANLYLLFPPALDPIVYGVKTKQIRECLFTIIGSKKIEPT
Outline: as §1

UniProt Q8VGX5 = target: T8, UniProt Q8VGX5
T8 sequence (whole entry): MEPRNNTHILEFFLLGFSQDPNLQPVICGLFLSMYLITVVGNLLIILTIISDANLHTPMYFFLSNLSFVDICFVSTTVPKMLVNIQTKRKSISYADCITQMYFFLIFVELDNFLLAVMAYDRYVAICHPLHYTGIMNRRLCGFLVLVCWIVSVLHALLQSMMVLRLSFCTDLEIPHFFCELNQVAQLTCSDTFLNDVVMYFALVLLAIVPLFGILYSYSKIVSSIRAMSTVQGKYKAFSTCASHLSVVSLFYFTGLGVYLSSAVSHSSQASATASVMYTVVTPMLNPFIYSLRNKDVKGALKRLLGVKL
Outline: as §1

Row | SMILES | odorant receptor agonist call (UniProt Q8VGC6) | odorant receptor agonist call (UniProt Q8VGJ3) | odorant receptor agonist call (UniProt Q8VGL0) | odorant receptor agonist call (UniProt Q8VGU3) | odorant receptor agonist call (UniProt Q8VGV7) | odorant receptor agonist call (UniProt Q8VGW5) | odorant receptor agonist call (UniProt Q8VGX3) | odorant receptor agonist call (UniProt Q8VGX5)
1 | O=C([O-])CCCCCCCC(=O)[O-].[H+].[H+] | inactive | inactive | inactive | inactive | inactive | inactive | inactive | inactive
2 | CCc1occc(=O)c1O | inactive | inactive | inactive | inactive | inactive | – | inactive | active
3 | CCCCCCCOC(=O)C(C)C | inactive | inactive | inactive | inactive | inactive | – | inactive | inactive

Reference: the M2OR odorant receptor database
